Data taken from ChEMBL document CHEMBL5724801, “EUbOPEN Chemogenomics Library - Multiplex” (2024).
Several values for one entry are separate records, joined by “and”; a condition that tells them apart may be missing. Equal entries are not always repeated.

Test system: Fibroblast
Test: Multiplex assay against human fibroblast
Format: toxicity, cell-based
Method in brief: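 With compound added, live cells were imaged on a CQ1 microscope at 37°C and 5% CO2; staining with Hoechst33342, BioTracker Green Microtubule Cytoskeleton Dye, MitoTracker Red and Annexin V Alexa Fluor 680 had been done at seeding. The CellPathfinder machine-learning gating scheme split cells into Hoechst high-intensity objects or normal cells, normal cells into healthy, pyknosed or fragmented nuclei, and pyknosed cells into mitotic or apoptotic. The tubulin, mitochondrial-mass and membrane-permeability phenotypes are per cents of healthy-nucleus cells.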

[1] = 12 h, 1 µM, compound concentration 1 uM
[2] = 12 h, 10 µM, compound concentration 10 uM
[3] = 24 h, 1 µM, compound concentration 1 uM
[4] = 24 h, 10 µM, compound concentration 10 uM
[5] = 48 h, 1 µM, compound concentration 1 uM
[6] = 48 h, 10 µM, compound concentration 10 uM

Cc1noc(-c2ccc(-c3ccc(CC(=O)O)cc3)cc2)c1NC(=O)O[C@H](C)c1ccccc1Cl
Population Apoptotic (%) [1]: 22% and 58%
Population Fragmented Nuclei (%) [1]: 14% and 21%
Population Healthy Nuclei (%) [1]: 77% and 60%
Population Hoechst High Intensity Objects (%) [1]: 0% and 5%
Population Membrane Permeable-Phenotype (%) [1]: 0% and 5%
Population Mitochondria Different-Phenotype (%) [1]: 1% and 2%
Population Mitotic Cells (%) [1]: 77% and 41%
Population Normal (%) [1]: 100% and 95%
Population Pyknosed Nuclei (%) [1]: 8% and 18%
Population Tubulin-Different-Phenotype (%) [1]: 10% and 26%
Total Cell Count [1]: 106 and 140
Population Apoptotic (%) [2]: 40% and 29%
Population Fragmented Nuclei (%) [2]: 20% and 17%
Population Healthy Nuclei (%) [2]: 62% and 45%
Population Hoechst High Intensity Objects (%) [2]: 1% and 6%
Population Membrane Permeable-Phenotype (%) [2]: 1% and 2%
Population Mitochondria Different-Phenotype (%) [2]: 6% and 10%
Population Mitotic Cells (%) [2]: 60% and 70%
Population Normal (%) [2]: 98% and 93%
Population Pyknosed Nuclei (%) [2]: 17% and 36%
Population Tubulin-Different-Phenotype (%) [2]: 31% and 57%
Total Cell Count [2]: 119 and 90
Population Apoptotic (%) [3]: 20% and 52%
Population Fragmented Nuclei (%) [3]: 16% and 30%
Population Healthy Nuclei (%) [3]: 78% and 57%
Population Hoechst High Intensity Objects (%) [3]: 0% and 2%
Population Membrane Permeable-Phenotype (%) [3]: 0% and 1%
Population Mitochondria Different-Phenotype (%) [3]: 1% and 7%
Population Mitotic Cells (%) [3]: 80% and 47%
Population Normal (%) [3]: 100% and 97%
Population Pyknosed Nuclei (%) [3]: 4% and 12%
Population Tubulin-Different-Phenotype (%) [3]: 10% and 28%
Total Cell Count [3]: 102 and 161
Population Apoptotic (%) [4]: 50% and 32%
Population Fragmented Nuclei (%) [4]: 20% and 26%
Population Healthy Nuclei (%) [4]: 68% and 41%
Population Hoechst High Intensity Objects (%) [4]: 1%
Population Membrane Permeable-Phenotype (%) [4]: 0%
Population Mitochondria Different-Phenotype (%) [4]: 7% and 10%
Population Mitotic Cells (%) [4]: 50% and 67%
Population Normal (%) [4]: 98%
Population Pyknosed Nuclei (%) [4]: 11% and 31%
Population Tubulin-Different-Phenotype (%) [4]: 29% and 65%
Total Cell Count [4]: 122 and 98
Population Apoptotic (%) [5]: 44% and 60%
Population Fragmented Nuclei (%) [5]: 18% and 35%
Population Healthy Nuclei (%) [5]: 73% and 55%
Population Hoechst High Intensity Objects (%) [5]: 1% and 2%
Population Membrane Permeable-Phenotype (%) [5]: 1% and 5%
Population Mitochondria Different-Phenotype (%) [5]: 1% and 3%
Population Mitotic Cells (%) [5]: 55% and 40%
Population Normal (%) [5]: 98% and 97%
Population Pyknosed Nuclei (%) [5]: 8%
Population Tubulin-Different-Phenotype (%) [5]: 16% and 25%
Total Cell Count [5]: 112 and 171
Population Apoptotic (%) [6]: 23% and 39%
Population Fragmented Nuclei (%) [6]: 30% and 40%
Population Healthy Nuclei (%) [6]: 55% and 37%
Population Hoechst High Intensity Objects (%) [6]: 4% and 2%
Population Membrane Permeable-Phenotype (%) [6]: 2% and 0%
Population Mitochondria Different-Phenotype (%) [6]: 4% and 10%
Population Mitotic Cells (%) [6]: 76% and 60%
Population Normal (%) [6]: 95% and 97%
Population Pyknosed Nuclei (%) [6]: 13% and 22%
Population Tubulin-Different-Phenotype (%) [6]: 35% and 69%
Total Cell Count [6]: 133 and 107

C[C@@H]1CC(=O)Nc2cccc(-c3ccc4c(c3)c(-c3cnn(C)c3)nn4C)c2N1
Population Apoptotic (%) [1]: 38%
Population Fragmented Nuclei (%) [1]: 20% and 26%
Population Healthy Nuclei (%) [1]: 63% and 47%
Population Hoechst High Intensity Objects (%) [1]: 1% and 5%
Population Membrane Permeable-Phenotype (%) [1]: 0% and 8%
Population Mitochondria Different-Phenotype (%) [1]: 4% and 12%
Population Mitotic Cells (%) [1]: 61%
Population Normal (%) [1]: 98% and 94%
Population Pyknosed Nuclei (%) [1]: 15% and 26%
Population Tubulin-Different-Phenotype (%) [1]: 31% and 51%
Total Cell Count [1]: 115 and 105
Population Apoptotic (%) [2]: 40% and 30%
Population Fragmented Nuclei (%) [2]: 17% and 11%
Population Healthy Nuclei (%) [2]: 65% and 58%
Population Hoechst High Intensity Objects (%) [2]: 5% and 6%
Population Membrane Permeable-Phenotype (%) [2]: 1% and 7%
Population Mitotic Cells (%) [2]: 59% and 69%
Population Normal (%) [2]: 94% and 93%
Population Pyknosed Nuclei (%) [2]: 17% and 30%
Population Tubulin-Different-Phenotype (%) [2]: 63% and 68%
Total Cell Count [2]: 161 and 126
Population Apoptotic (%) [3]: 57% and 35%
Population Fragmented Nuclei (%) [3]: 16% and 29%
Population Healthy Nuclei (%) [3]: 67% and 50%
Population Hoechst High Intensity Objects (%) [3]: 2% and 7%
Population Membrane Permeable-Phenotype (%) [3]: 2% and 11%
Population Mitochondria Different-Phenotype (%) [3]: 5% and 9%
Population Mitotic Cells (%) [3]: 42% and 65%
Population Normal (%) [3]: 97% and 92%
Population Pyknosed Nuclei (%) [3]: 15% and 19%
Population Tubulin-Different-Phenotype (%) [3]: 33% and 60%
Total Cell Count [3]: 122 and 112
Population Apoptotic (%) [4]: 75% and 42%
Population Fragmented Nuclei (%) [4]: 19% and 13%
Population Healthy Nuclei (%) [4]: 69% and 57%
Population Hoechst High Intensity Objects (%) [4]: 10% and 5%
Population Membrane Permeable-Phenotype (%) [4]: 0% and 1%
Population Mitotic Cells (%) [4]: 25% and 57%
Population Normal (%) [4]: 89% and 94%
Population Pyknosed Nuclei (%) [4]: 11% and 29%
Population Tubulin-Different-Phenotype (%) [4]: 66% and 76%
Total Cell Count [4]: 158 and 119
Population Apoptotic (%) [5]: 50% and 30%
Population Fragmented Nuclei (%) [5]: 25% and 36%
Population Healthy Nuclei (%) [5]: 60% and 50%
Population Hoechst High Intensity Objects (%) [5]: 5% and 2%
Population Mitochondria Different-Phenotype (%) [5]: 6% and 8%
Population Mitotic Cells (%) [5]: 50% and 69%
Population Normal (%) [5]: 94% and 97%
Population Pyknosed Nuclei (%) [5]: 14% and 13%
Population Tubulin-Different-Phenotype (%) [5]: 21% and 60%
Total Cell Count [5]: 114 and 102
Population Apoptotic (%) [6]: 92% and 60%
Population Fragmented Nuclei (%) [6]: 17%
Population Healthy Nuclei (%) [6]: 73% and 62%
Population Hoechst High Intensity Objects (%) [6]: 3% and 4%
Population Membrane Permeable-Phenotype (%) [6]: 0% and 6%
Population Normal (%) [6]: 96% and 95%
Population Pyknosed Nuclei (%) [6]: 8% and 19%
Population Tubulin-Different-Phenotype (%) [6]: 68% and 69%
Total Cell Count [6]: 162 and 122
